# The source made the active and inactive calls.
# Tests used:
# [1] = test system: Trypanosoma brucei brucei; test: Antiparasitic activity against Trypanosoma brucei brucei LAB 110 EATRO infected in mouse assessed as parasitemia cure incidence at 2 mg/kg, ip qd for 4 days administered on 1st day of infection and measured through day 40 post infection; assay type: functional, organism-based; design: dose 2 mg/kg
# [2] = test system: Trypanosoma brucei brucei; test: Antiparasitic activity against Trypanosoma brucei brucei LAB 110 EATRO infected in mouse assessed as mean survival days at 2 mg/kg, ip qd for 4 days administered on 1st day of infection and measured through day 40 post infection; assay type: functional; settings: route intraperitoneal
# In short: (§1)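 Mice in groups of five, infected i.p. on day 0 with 2.5 × 10^5 T. b. brucei LAB 110 EATRO parasites; i.p. dosing began day 1. Parasitemia checked twice weekly by microscopy of at least 20 fields of wet blood smears through day 40, with animals considered cured only when clear through day 40.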
# CYP2D6 = CYP2D6 (Homo sapiens, UniProt P10635); test: (§2) Inhibition of human cytochrome P450 2D6; settings: human
# Sequence of CYP2D6 (P10635 whole entry): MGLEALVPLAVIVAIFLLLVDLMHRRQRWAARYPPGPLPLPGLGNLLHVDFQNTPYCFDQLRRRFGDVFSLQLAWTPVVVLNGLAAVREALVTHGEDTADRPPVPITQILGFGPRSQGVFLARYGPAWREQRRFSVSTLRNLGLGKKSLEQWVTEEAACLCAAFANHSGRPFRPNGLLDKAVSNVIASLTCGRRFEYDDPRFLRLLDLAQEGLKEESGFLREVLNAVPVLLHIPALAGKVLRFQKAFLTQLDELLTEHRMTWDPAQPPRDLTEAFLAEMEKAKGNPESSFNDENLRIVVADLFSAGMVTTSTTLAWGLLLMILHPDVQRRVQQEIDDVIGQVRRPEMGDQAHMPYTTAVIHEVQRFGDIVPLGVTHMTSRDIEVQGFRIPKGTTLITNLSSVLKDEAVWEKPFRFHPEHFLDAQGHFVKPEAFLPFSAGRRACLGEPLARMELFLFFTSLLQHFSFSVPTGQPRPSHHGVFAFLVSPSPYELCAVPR
# CYP2C9 = CYP2C9 (Homo sapiens, UniProt P11712); test: (§3) Inhibition of human cytochrome P450 2C9; settings: human
# Sequence of CYP2C9 (P11712 whole entry): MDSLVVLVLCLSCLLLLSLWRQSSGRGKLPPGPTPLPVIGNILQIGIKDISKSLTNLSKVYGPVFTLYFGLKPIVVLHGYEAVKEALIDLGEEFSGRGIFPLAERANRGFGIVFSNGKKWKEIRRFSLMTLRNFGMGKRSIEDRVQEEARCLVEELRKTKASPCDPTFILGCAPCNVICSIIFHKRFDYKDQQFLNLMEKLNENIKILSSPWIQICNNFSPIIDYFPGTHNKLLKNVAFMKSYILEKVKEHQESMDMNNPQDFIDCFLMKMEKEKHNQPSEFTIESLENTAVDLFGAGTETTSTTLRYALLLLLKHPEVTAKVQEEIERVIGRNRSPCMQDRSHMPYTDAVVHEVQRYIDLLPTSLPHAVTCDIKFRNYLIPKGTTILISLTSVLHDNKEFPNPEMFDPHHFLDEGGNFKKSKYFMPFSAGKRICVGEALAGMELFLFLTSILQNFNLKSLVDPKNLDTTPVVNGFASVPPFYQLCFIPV
# [3] = Metabolic stability in rat liver microsomes assessed as intrinsic clearance up to 45 mins by LC/MS/MS analysis; assay type: ADME, Microsome
# CYP1A2 = biological target: T1, CYP1A2 (Homo sapiens, UniProt P05177); test: (§4) Inhibition of human cytochrome P450 1A2; settings: human
# T1 sequence (P05177 whole entry): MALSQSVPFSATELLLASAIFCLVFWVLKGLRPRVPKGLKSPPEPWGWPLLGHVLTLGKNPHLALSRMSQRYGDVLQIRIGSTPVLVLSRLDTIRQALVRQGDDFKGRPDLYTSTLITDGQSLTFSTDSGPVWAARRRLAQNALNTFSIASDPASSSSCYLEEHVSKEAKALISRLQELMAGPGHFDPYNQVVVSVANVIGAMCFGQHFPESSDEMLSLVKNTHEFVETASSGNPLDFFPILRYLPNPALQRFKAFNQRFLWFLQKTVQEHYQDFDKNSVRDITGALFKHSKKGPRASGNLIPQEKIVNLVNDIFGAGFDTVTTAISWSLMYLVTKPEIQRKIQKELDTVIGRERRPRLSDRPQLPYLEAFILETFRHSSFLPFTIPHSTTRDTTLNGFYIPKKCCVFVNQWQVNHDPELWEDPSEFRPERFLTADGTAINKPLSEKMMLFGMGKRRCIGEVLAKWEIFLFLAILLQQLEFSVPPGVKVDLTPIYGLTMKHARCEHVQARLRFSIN
# [4] = test system: Trypanosoma brucei rhodesiense; test: Antiparasitic activity against Trypanosoma brucei rhodesiense STIB 900 clone after 72 hrs by Alamar blue assay; assay type: functional, organism-based; settings: STIB 900, 72 h
# [5] = Metabolic stability in human hepatocytes assessed as intrinsic clearance up to 45 mins by LC/MS/MS analysis; assay type: ADME, cell-based, Liver, Hepatocyte
# [6] = Protein binding in mouse plasma at pH 7.4 after 4 hrs; assay type: ADME, cell-free; settings: read-out: PPB (converted)
# CYP2C19 = CYP2C19 (Homo sapiens, UniProt P33261); test: (§5) Inhibition of human cytochrome P450 2C19; settings: human
# Sequence of CYP2C19 (P33261 whole entry): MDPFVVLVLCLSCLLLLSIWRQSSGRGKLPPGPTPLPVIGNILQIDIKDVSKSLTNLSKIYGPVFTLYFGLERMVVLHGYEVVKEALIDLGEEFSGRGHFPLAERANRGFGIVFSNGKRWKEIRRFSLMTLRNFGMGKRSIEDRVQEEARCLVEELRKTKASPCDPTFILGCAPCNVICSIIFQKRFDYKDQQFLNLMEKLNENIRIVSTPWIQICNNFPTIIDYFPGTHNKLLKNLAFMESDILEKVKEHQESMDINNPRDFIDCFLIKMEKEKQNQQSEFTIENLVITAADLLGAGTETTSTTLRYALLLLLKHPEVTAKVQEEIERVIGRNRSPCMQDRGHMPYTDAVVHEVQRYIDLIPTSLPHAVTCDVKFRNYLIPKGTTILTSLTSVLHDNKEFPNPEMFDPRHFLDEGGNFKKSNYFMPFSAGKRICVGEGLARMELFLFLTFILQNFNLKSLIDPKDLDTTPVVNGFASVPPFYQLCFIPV
# [7] = Metabolic stability in human liver microsomes assessed as intrinsic clearance up to 45 mins by LC/MS/MS analysis; assay type: ADME, Microsome
# CYP3A4 = CYP3A4 (Homo sapiens, UniProt P08684); test: (§6) Inhibition of human cytochrome P450 3A4; settings: human
# Sequence of CYP3A4 (P08684 whole entry): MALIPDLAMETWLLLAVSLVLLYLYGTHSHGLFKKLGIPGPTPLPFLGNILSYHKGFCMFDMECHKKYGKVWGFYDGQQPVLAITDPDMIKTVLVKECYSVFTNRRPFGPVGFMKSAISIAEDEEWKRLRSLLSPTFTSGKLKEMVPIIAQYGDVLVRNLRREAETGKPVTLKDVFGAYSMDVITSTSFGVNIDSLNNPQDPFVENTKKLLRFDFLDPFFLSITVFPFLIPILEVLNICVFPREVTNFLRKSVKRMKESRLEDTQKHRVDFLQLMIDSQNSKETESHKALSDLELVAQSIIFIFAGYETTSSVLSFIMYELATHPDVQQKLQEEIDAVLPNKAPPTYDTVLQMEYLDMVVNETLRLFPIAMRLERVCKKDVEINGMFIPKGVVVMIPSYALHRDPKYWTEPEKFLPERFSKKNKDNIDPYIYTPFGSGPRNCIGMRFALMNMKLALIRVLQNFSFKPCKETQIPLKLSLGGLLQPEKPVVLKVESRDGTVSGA
# [8] = Protein binding in human plasma at pH 7.4 after 4 hrs; assay type: ADME, cell-free; settings: read-out: PPB (converted)
# [9] = Metabolic stability in rat hepatocytes assessed as intrinsic clearance up to 45 mins by LC/MS/MS analysis; assay type: ADME, cell-based, Liver, Hepatocyte
# [10] = Kinetic solubility in phosphate-buffered saline at pH 7.4 after 16 to 24 hrs by UV spectrophotometry
# [11] = test system: Trypanosoma brucei brucei; test: Antiparasitic activity against Trypanosoma brucei brucei LAB 110 EATRO infected in mouse assessed as mean survival days at 50 mg/kg/day, ip qd for 7 days administered on 1st day of infection and measured through day 40 post infection; assay type: functional; settings: route intraperitoneal; in short: as §1
# Rattus norvegicus [12] = test: Volume of distribution at steady state in rat at 3 mg/kg, iv; assay type: ADME, organism-based; design: dose 3 mg/kg, route intravenous; settings: in vivo
# [13] = AUC in mouse blood at 50 mg/kg, ip administered as single dose; assay type: ADME, organism-based; design: dose 50 mg/kg, route intraperitoneal
# [14] = Cmax in mouse blood at 50 mg/kg, ip administered as single dose; assay type: ADME, organism-based; design: dose 50 mg/kg, route intraperitoneal
# [15] = Tmax in rat at 10 mg/kg, po; assay type: ADME, organism-based; design: dose 10 mg/kg, route oral; settings: in vivo
# In short: (§7)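 Rat groups of six, split into two subgroups to limit blood collections, dosed i.v. or p.o. Blood sampled at 15 min, 30 min, 2 h, 4 h, 8 h and 24 h. Drug levels measured by LC-MS-MS. Two separate rat studies were run.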
# [16] = test system: Trypanosoma brucei brucei; test: Antiparasitic activity against Trypanosoma brucei brucei STIB 795 infected in mouse assessed as parasitemia cure incidence at 50 mg/kg, ip qd for 4 days administered on 3rd day of infection; assay type: functional, organism-based; design: dose 50 mg/kg
# [17] = Permeability of the compound after 4 hrs by PAMPA assay; assay type: ADME; settings: read-out: permeability
# [18] = AUC in rat at 10 mg/kg, po; assay type: ADME, organism-based; design: dose 10 mg/kg, route oral; settings: plasma; in short: as §7
# [19] = test system: Trypanosoma brucei brucei; test: Antiparasitic activity against Trypanosoma brucei brucei LAB 110 EATRO infected in mouse assessed as parasitemia cure incidence at 50 mg/kg/day, ip qd for 7 days administered on 1st day of infection and measured through day 40 post infection; assay type: functional, organism-based
# [20] = AUC in rat at 3 mg/kg, iv; assay type: ADME, organism-based; design: dose 3 mg/kg, route intravenous; settings: plasma
# [21] = Oral bioavailability in rat at 10 mg/kg, po; assay type: ADME, organism-based; settings: in vivo; in short: as §7
# [22] = Cmax in rat at 10 mg/kg, po; assay type: ADME, organism-based; design: dose 10 mg/kg, route oral; settings: in vivo; in short: as §7
# [23] = Half life in mouse at 50 mg/kg, ip administered as single dose; assay type: ADME, organism-based; design: dose 50 mg/kg, route intraperitoneal; settings: in vivo
# [24] = Cmax in mouse brain at 50 mg/kg, ip administered as single dose; assay type: ADME, organism-based; design: dose 50 mg/kg, route intraperitoneal
# Rattus norvegicus [25] = test: Half life in rat at 3 mg/kg, iv; assay type: ADME, organism-based; design: dose 3 mg/kg, route intravenous; settings: in vivo
# [26] = test system: Trypanosoma brucei brucei; test: Antiparasitic activity against Trypanosoma brucei brucei STIB 795 infected in mouse assessed as mean survival days at 50 mg/kg, ip qd for 4 days administered on 3rd day of infection (reference value: 6.75 days); assay type: functional; settings: route intraperitoneal
# [27] = test system: Trypanosoma brucei brucei; test: Antiparasitic activity against Trypanosoma brucei brucei LAB 110 EATRO infected in mouse assessed as parasitemia cure incidence at 50 mg/kg/day, ip administered on 1st day of infection and measured through day 40 post infection
# [28] = test system: Trypanosoma brucei brucei; test: Antiparasitic activity against Trypanosoma brucei brucei LAB 110 EATRO infected in mouse assessed as mean survival days at 50 mg/kg/day, ip administered on 1st day of infection and measured through day 40 post infection; settings: route intraperitoneal
# [29] = AUC in mouse brain at 50 mg/kg, ip administered as single dose; assay type: ADME, organism-based; design: dose 50 mg/kg, route intraperitoneal
# [30] = Half life in rat at 10 mg/kg, po; assay type: ADME, organism-based; design: dose 10 mg/kg, route oral; settings: in vivo; in short: as §7
# in vivo = settings: mouse, brain, ip, 50 mg/kg
# Cytochrome P450 2D6 = Cytochrome P450 2D6 (Homo sapiens, UniProt P10635); test: as §2
# Sequence of Cytochrome P450 2D6 (P10635 whole entry): as the sequence (P10635 whole entry) above
# Cytochrome P450 2C9 = Cytochrome P450 2C9 (Homo sapiens, UniProt P11712); test: as §3
# Sequence of Cytochrome P450 2C9 (P11712 whole entry): as the sequence (P11712 whole entry) above
# Cytochrome P450 1A2 = biological target: T2, Cytochrome P450 1A2 (Homo sapiens, UniProt P05177); test: as §4
# T2 sequence (P05177 whole entry): T1 sequence (P05177 whole entry)
# Cytochrome P450 2C19 = Cytochrome P450 2C19 (Homo sapiens, UniProt P33261); test: as §5
# Sequence of Cytochrome P450 2C19 (P33261 whole entry): as the sequence (P33261 whole entry) above
# Cytochrome P450 3A4 = Cytochrome P450 3A4 (Homo sapiens, UniProt P08684); test: as §6
# Sequence of Cytochrome P450 3A4 (P08684 whole entry): as the sequence (P08684 whole entry) above
# [31] = Partition coefficient in RBCs; assay type: ADME, cell-based; settings: erythrocyte
# [32] = Permeability across apical to basolateral side of human Caco2 cells; assay type: ADME, cell-based; settings: Caco-2, read-out: permeability
# [33] = Metabolic stability in rat whole blood assessed as compound remaining; assay type: ADME, tissue-based
# [34] = Permeability across basolateral to apical side of human Caco2 cells; assay type: ADME, cell-based; settings: Caco-2, read-out: permeability
# [35] = Metabolic stability in rat plasma assessed as compound remaining after 4 hrs; assay type: ADME, cell-free; settings: read-out: Stability
# [36] = test system: Trypanosoma brucei brucei; test: Antiparasitic activity against Trypanosoma brucei brucei LAB 110 EATRO infected in mouse assessed as mean survival days at 50 mg/kg/day, ip bid for 4 days administered on 1st day of infection and measured through day 40 post infection; assay type: functional; settings: route intraperitoneal
# [37] = test system: Trypanosoma brucei brucei; test: Antiparasitic activity against Trypanosoma brucei brucei LAB 110 EATRO infected in mouse assessed as parasitemia cure incidence at 50 mg/kg/day, ip bid for 4 days administered on 1st day of infection and measured through day 40 post infection; assay type: functional, organism-based
# In short: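 Mice, groups of five, infected i.p. on day 0 with 2.5 × 10^5 parasites; dosing from day 1 at 50 mg/kg/day i.p., given either once daily for 7 days or split twice daily for 4 days. Treatment controls got pentamidine 2 mg/kg QD i.p. for 4 days. Read-out was microscopy of ≥20 fields of wet blood smears twice weekly to day 40; cure means no parasites.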
# [38] = Metabolic stability in human assessed as compound remaining plasma after 4 hrs; assay type: ADME, cell-free; settings: read-out: Stability
SMILES,IC50 (CYP2D6) [µM],IC50 (CYP2C9) [µM],CLint scaled [3] [mL/min/kg],IC50 (CYP1A2) [µM],IC50 [4] [nM],CLint scaled [5] [mL/min/kg],fraction unbound at 4 h [6],IC50 (CYP2C19) [µM],CLint scaled [7] [mL/min/kg],IC50 (CYP3A4) [µM],fraction unbound at 4 h [8],CLint scaled [9] [mL/min/kg],solubility kinetic [10] [µg/mL],AUC [13] [ng·h/mL],Cmax [14] [ng/mL],Papp at 4 h [17] [×10⁻⁶ cm/s],half-life [23] [min],Cmax [24] [ng/mL],AUC [29] [ng·h/mL],Kp (in vivo),further results
N=C(N)c1ccc(OCCCCCOc2ccc(C(=N)N)cc2)cc1 [PENTAMIDINE],–,–,–,–,–,–,–,–,–,–,–,–,–,–,–,–,–,–,–,–,Activity [1]: Active; Survival [2]: >40 days
CN(C/C=C\CN)C[C@H]1O[C@@H](n2cnc3c(N)ncnc32)[C@@H](F)[C@@H]1O,> 5,> 5,< 11,> 5,319,< 4.2,0.628,> 5,< 4.2,> 5,0.678,< 11,> 47,–,–,–,–,–,–,–,–
Cc1nc(N)c2ncn([C@@H]3O[C@H](CN(C)C/C=C\CN)[C@@H](O)[C@H]3O)c2n1,> 5,> 5,< 11,> 5,0.1,< 4.2,0.643,> 5,< 4.2,> 5,0.588,< 11,> 49,17900,36900,0.22,446,660,1300,7.28,Survival [11]: >40 days; Vdss (Rattus norvegicus [12]): 853 L/kg; Tmax [15]: 15 min; Activity [16]: Active; AUC [18]: 49 ng·h/mL; Activity [19]: Active; AUC [20]: 681 ng·h/mL; bioavailability [21]: 2.1%; Cmax [22]: 39 ng/mL; t1/2 (Rattus norvegicus [25]): 3.17 h; Survival [26]: >30 days; Activity [27]: Active; Survival [28]: >40 days; half-life [30]: 91.8 min
CN(C/C=C\CN)C[C@H]1O[C@@H](n2cnc3c(N)ncnc32)[C@H](F)[C@@H]1O,–,–,< 11,–,172,< 4.2,0.523,–,< 4.2,–,0.767,< 11,> 47,16300,33000,–,116,30,140,0.86,IC50 (Cytochrome P450 2D6): > 5 µM; IC50 (Cytochrome P450 2C9): > 5 µM; IC50 (Cytochrome P450 1A2): > 5 µM; IC50 (Cytochrome P450 2C19): > 5 µM; IC50 (Cytochrome P450 3A4): > 5 µM
CN(C/C=C\CN)C[C@H]1O[C@@H](n2cnc3c(N)nc(Cl)nc32)[C@H](O)[C@@H]1O,> 5,> 5,< 11,> 5,259,< 4.2,0.578,> 5,< 4.2,> 5,0.61,< 11,> 51,22100,39000,–,99.6,110,400,1.79,–
CN(C/C=C\CN)C[C@H]1O[C@@H](n2cnc3c(N)ncnc32)[C@H](O)[C@@H]1O,–,–,< 11,–,1.4,< 4.2,0.302,–,< 4.2,–,0.271,< 11,> 47,20700,44800,0.13,149,80,360,1.7,Partition coefficient [31]: 0.28; IC50 (Cytochrome P450 2D6): > 5 µM; Papp A→B [32]: 3.25 ×10⁻⁶ cm/s; IC50 (Cytochrome P450 2C9): > 5 µM; Stability [33]: 100%; Papp B→A [34]: 2.7 ×10⁻⁶ cm/s; remaining at 4 h [35]: 100%; IC50 (Cytochrome P450 1A2): > 5 µM; Survival [36]: >40 days; Activity [37]: Active; remaining at 4 h [38]: 100%; IC50 (Cytochrome P450 2C19): > 5 µM; Survival [26]: >30 days; IC50 (Cytochrome P450 3A4): > 5 µM; Survival [28]: >40 days

# — ChEMBL document CHEMBL1649443, “Novel S-adenosylmethionine decarboxylase inhibitors for the treatment of human African trypanosomiasis” (Antimicrob Agents Chemother, 2009)
